Results of several laboratories.
Protocols differ between the studies behind these lines.
Target: Serine/threonine-protein kinase VRK2 (VRK2, Homo sapiens, UniProt Q86Y07)

Compound	observed	technique	tested at	remaining binding
O=C(NCC1CCOCC1)c1n[nH]cc1NC(=O)c1c(F)cccc1F	binding	competition with immobilised ligand	1 µM	100%
C[C@H](c1ccnc(Nc2nc3ccc(-c4cc(N(C)C)ncn4)cc3[nH]2)c1)N1CCN(C(=O)CC(F)(F)F)CC1	cell-free assay	competition with immobilised ligand	0.1 µM	94%
Nc1ncc2c(n1)-c1c([nH]c3ccc(C#CC4CC4)cc13)CCCC2	binding	competition with immobilised ligand	1 µM	100%
Cc1c(NC(=O)c2cc(C(N)=O)nc3cc(F)ccc23)c(C(F)(F)F)nn1Cc1ccc(C(C)(C)C)cc1	cell-free assay	competition with immobilised ligand	1 µM	95%
O=C(c1ccc(Nc2nccc(-c3cc4ccccc4s3)n2)cc1)N1CCC(N2CCCC2)CC1	binding	competition with immobilised ligand	1 µM	35%
C[C@@H](c1ccc(-n2cnc3c(N)ncnc32)cc1)N1CCc2nn(C)c(Cc3ccccc3)c2C1=O	binding	competition with immobilised ligand	0.1 µM	47%
NS(=O)(=O)c1cc(NC(=O)Cc2ccccc2)ccc1Oc1cccc(Cl)c1	cell-free assay	competition with immobilised ligand	1 µM	100%
COc1cnc(Nc2cccc(S(N)(=O)=O)c2)nc1N1CCN(c2ccccc2)CC1	binding	competition with immobilised ligand	1 µM	69%
CN(c1nccc(-c2cnn3ncccc23)n1)C1CC1	binding	–	1 µM	100%
CCCCN(CCCC)C(=O)CN1C[C@@H](c2cc(OC)c3c(c2)OCO3)[C@H](C(=O)O)[C@H]1CC(C)(C)CCC	cell-free assay	competition with immobilised ligand	1 µM	95.4%
COc1ccnn2ncc(-c3ccnc(N(C)C)n3)c12	binding	–	1 µM	100%
CNC(=O)[C@@H]1CC[C@@H](n2c(-c3ccc4cnccc4c3)nc3ccc(C(=O)NCc4cccc(C(N)=O)c4)cc32)C1	binding	competition with immobilised ligand	1 µM	100%
CC1=C(C#N)C(c2ccc3c(c2)c(NC(=O)c2ccccc2C)nn3C)C(C#N)=C(C)N1	cell-free assay	competition with immobilised ligand	1 µM	72%
CC1CCCN1c1nccc(-c2cnn3ncccc23)n1 (centres unmarked)	binding	–	1 µM	100%
CC(C)CC(=O)N1CCc2nc(-c3ccc(Br)cc3)nc(N(C)Cc3ccccc3)c2C1	cell-free assay	competition with immobilised ligand	0.1 µM	77%
Cc1cnn2ncc(-c3ccnc(N(C)C)n3)c2c1	binding	–	1 µM	96%
CCCNc1nc(C#Cc2ccc(Cl)s2)nc2c1ncn2[C@H]1[C@H](O)[C@H](O)[C@]2(C(=O)NC)C[C@H]12	binding	competition with immobilised ligand	10 µM	31%
N[C@H]1CCN(c2nccc(-c3cnn4ncccc34)n2)C1	binding	–	1 µM	83%
O=C(NCCCN1CCOCC1)c1ccc(Nc2ncc(Cl)c(-c3ccc(Cl)s3)n2)cc1	binding	competition with immobilised ligand	1 µM	64%
C[C@H]1CCN(c2nccc(-c3cnn4ncccc34)n2)C1	binding	–	1 µM	81%
FC(F)(F)Oc1cccc(-c2cnc3ccc(-c4ccncc4)nn23)c1	binding	competition with immobilised ligand	5 µM	75%
CN(C)c1ncc(F)c(-c2cnn3ncccc23)n1	binding	–	1 µM	100%
Cc1cnc(Nc2ccc(C(=O)N3CCC(N4CCCC4)CC3)cc2)nc1-c1cc2ccccc2s1	binding	competition with immobilised ligand	1 µM	81%
